{"data": "Results collected from several papers", "cell line": "MCF7", "observed": "cell growth or viability", "note": "Each line is one published result; the experiments were not run side by side."}
{"SMILES": "O=C(Nc1cccc(-c2cn(Cc3ccc(Cl)cc3)nn2)c1)Nc1ccccc1Br", "test": "CCK-8", "setting": "50 µM, 72 h", "quantity": "viability", "value": "69.6%"}
{"SMILES": "NCCC(=O)Nc1ccccc1/N=c1\\cc(-c2ccc3c(c2)OCO3)oc2ccccc12", "test": "CCK-8", "setting": "1 µM", "quantity": "inhibition", "value": "-5.6%"}
{"SMILES": "CCCS(=O)(=O)Oc1cc(C=NNC(=O)c2nc3ccccc3s2)ccc1OC", "test": "MTT", "setting": "100 µM, 48 h", "quantity": "cell death", "value": "26.3%"}
{"SMILES": "Cc1n[nH]c2ccc3nc(-c4ccc(C(=O)NCCN(C)C)cc4F)c4c(c3c12)CCCC4", "setting": "72 h", "quantity": "GI50", "value": "0.99 µM"}
{"SMILES": "O=C(Nc1ccc(Cl)cc1)Nc1ccc(-c2cn(Cc3ccc(Cl)cc3)nn2)cc1", "test": "CCK-8", "setting": "50 µM, 72 h", "quantity": "viability", "value": "98%"}
{"SMILES": "Cc1n[nH]c2ccc3nc(-c4ccc(C(=O)NCCN(C)C)cc4)c4c(c3c12)CCCC4", "setting": "72 h", "quantity": "GI50", "value": "2.4 µM"}
{"SMILES": "NCCC(=O)Nc1cccc(/N=c2\\cc(-c3ccc4c(c3)OCO4)oc3ccccc23)c1", "test": "CCK-8", "setting": "1 µM", "quantity": "inhibition", "value": "15.7%"}
{"SMILES": "CCS(=O)(=O)Oc1ccc(C=NNC(=O)c2nc3ccccc3s2)cc1OC", "test": "MTT", "setting": "100 µM, 48 h", "quantity": "cell death", "value": "40.5%"}
{"SMILES": "NCC(=O)Nc1ccccc1/N=c1\\cc(-c2ccc3c(c2)OCCO3)oc2ccccc12", "test": "CCK-8", "setting": "1 µM", "quantity": "inhibition", "value": "-1.21%"}
{"SMILES": "COc1ccc(NC(=O)NCc2cn(Cc3ccc(Cl)cc3)nn2)cc1", "test": "CCK-8", "setting": "50 µM, 72 h", "quantity": "viability", "value": "95.3%"}
{"SMILES": "Nc1nc2ccc(-c3c/c(=N\\c4ccccc4NC(=O)CCN4CCOCC4)c4ccccc4o3)cc2o1", "test": "CCK-8", "setting": "1 µM", "quantity": "inhibition", "value": "7.35%"}
{"SMILES": "COc1ccc(NC(=O)Nc2cccc(-c3cn(Cc4ccc(C)cc4)nn3)c2)cc1", "test": "CCK-8", "setting": "50 µM, 48 h", "quantity": "viability", "value": "104%"}
{"SMILES": "O=C(Nc1ccc(-c2cn(Cc3ccc(Br)cc3)nn2)cc1)Nc1ccccc1Br", "test": "CCK-8", "setting": "50 µM, 48 h", "quantity": "viability", "value": "92.9%"}
{"SMILES": "COc1ccc(NC(=O)NCc2cn(Cc3ccc(Br)cc3)nn2)cc1", "test": "CCK-8", "setting": "50 µM, 72 h", "quantity": "viability", "value": "89.2%"}
{"SMILES": "CNCCC(=O)Nc1ccccc1/N=c1\\cc(-c2ccc3nc(N)oc3c2)oc2ccccc12", "test": "CCK-8", "setting": "1 µM", "quantity": "inhibition", "value": "31.9%"}
{"SMILES": "COc1cccc2c1C(=O)c1c(O)c3c(c(O)c1C2=O)C[C@@](O)(C(=O)CO)C[C@@H]3O[C@H]1C[C@H](N)[C@H](O)[C@H](C)O1", "test": "MTT", "setting": "48 h", "quantity": "IC50", "value": "5.17 µM"}
{"SMILES": "NC(=O)C1CCCN1C(=O)Nc1ccccc1/N=c1\\cc(-c2ccc3c(c2)OCCO3)oc2cc(F)ccc12 (stereo not drawn)", "test": "CCK-8", "setting": "1 µM", "quantity": "inhibition", "value": "7.19%"}
{"SMILES": "O=C(NCc1cn(Cc2ccc(Cl)cc2)nn1)Nc1ccc(Cl)cc1", "test": "CCK-8", "setting": "50 µM, 72 h", "quantity": "viability", "value": "83.3%"}
{"SMILES": "COc1ccc(NC(=O)Nc2ccc(-c3cn(Cc4ccc(Br)cc4)nn3)cc2)cc1", "test": "CCK-8", "setting": "50 µM, 72 h", "quantity": "viability", "value": "105%"}
{"SMILES": "CCOc1ccc(-c2cc(C(=O)O)c(-c3ccc(Cl)cc3)o2)cc1", "test": "MTT", "setting": "48 h", "quantity": "EC50", "value": "170 µM"}
{"SMILES": "O=C(Nc1ccc(Cl)cc1)Nc1cccc(-c2cn(Cc3cccc(Br)c3)nn2)c1", "test": "CCK-8", "setting": "50 µM, 48 h", "quantity": "viability", "value": "85.3%"}
{"SMILES": "COc1ccc2/c(=N/c3ccccc3NC(=O)[C@@H](N)C(C)(C)C)cc(-c3ccc4c(c3)OCO4)oc2c1", "test": "CCK-8", "setting": "1 µM", "quantity": "inhibition", "value": "14.2%"}
{"SMILES": "COc1ccc(NC(=O)Nc2ccc(-c3cn(Cc4ccc(Cl)cc4)nn3)cc2)cc1", "test": "CCK-8", "setting": "50 µM, 72 h", "quantity": "viability", "value": "99%"}
{"SMILES": "O=C(Nc1ccc(Cl)cc1)Nc1ccc(-c2cn(Cc3cccc(Cl)c3)nn2)cc1", "test": "CCK-8", "setting": "50 µM, 72 h", "quantity": "viability", "value": "98.2%"}
